Ecoli rRNA inh = reduced GFP signal of wild-type E. coli, primary screen, bacterial rRNA inhibitor project, GFP/RFP fluorescence, OD600, single point; E. coli WT GFP vs humanized-ribosome RFP mutants, 24 h; stronger effect = lower value; DMSO median 0, no signal -100; GFP signal change (wild-type ribosome), % (test concentration not listed); 350,000 compounds, 1.6% hits;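 active means significant combined selectivity score with lowered wild-type GFP, culture density cut under 30%, mutant RFP and density less affected; inactive means any of these conditions unmet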
Cneo AK release = Cryptococcus neoformans cell lysis inducers, primary screen, AK release luminescence, single concentration. C. neoformans lysis, adenylate kinase release luminescence, 4 h; normalised: neutral wells 0, clomiphene wells 100. lysis activity, % at 15 µM. 360,000 compounds, 0.2% hits. AID 651654, 2012;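 active means mean lysis activity across replicates of at least 80%, whatever share of replicates individually reach that level; inactive means mean lysis activity below 80%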
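Assay system: log-phase C. neoformans yeast / Quantity: yeast cell density of 5 × 10^6 cells/mL / Medium: fresh YPD growth medium / Compound: single dose / Timing: static 4 h at 37 °C with compound, 1 h detection / Measured by: adenylate kinase release luminescence / Read-out: lysis from increased AK signal / Benchmarks: Clomiphene as positive lysis control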
DENV2 CPE rescue = inhibitors of DENV2 cytopathic effect, primary screen, cell-based, plate reader, single concentration; DENV2-infected cells, cytopathic effect rescue; CPE inhibition, % at 9.99 µM; 350,000 compounds, 1.7% hits; in the data active means CPE inhibition above about 20%, passing the limit was not always enough; inconclusive means no clear call, values can overlap the other calls; tested in BHK-21 cells
E-sel inducer = E-selectin induction in HUVECs, primary screen, imaging, HUVEC, immunofluorescence imaging, single point; normalized: neutral wells 0, TNF-alpha wells 100; P16581; activation, % at 7.58 µM; 260,000 compounds, 0.37% hits; AID 686992, 2013;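 active means mean E-selectin-positive cell signal at least 10% of the positive control, reached in at least 60% of replicates, without over 20% cell loss; inconclusive means no rule given, readout overlaps actives, possibly toxicity-flagged; inactive means the rest, including those meeting only one limit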
Target sequence (P16581 whole entry, looked up): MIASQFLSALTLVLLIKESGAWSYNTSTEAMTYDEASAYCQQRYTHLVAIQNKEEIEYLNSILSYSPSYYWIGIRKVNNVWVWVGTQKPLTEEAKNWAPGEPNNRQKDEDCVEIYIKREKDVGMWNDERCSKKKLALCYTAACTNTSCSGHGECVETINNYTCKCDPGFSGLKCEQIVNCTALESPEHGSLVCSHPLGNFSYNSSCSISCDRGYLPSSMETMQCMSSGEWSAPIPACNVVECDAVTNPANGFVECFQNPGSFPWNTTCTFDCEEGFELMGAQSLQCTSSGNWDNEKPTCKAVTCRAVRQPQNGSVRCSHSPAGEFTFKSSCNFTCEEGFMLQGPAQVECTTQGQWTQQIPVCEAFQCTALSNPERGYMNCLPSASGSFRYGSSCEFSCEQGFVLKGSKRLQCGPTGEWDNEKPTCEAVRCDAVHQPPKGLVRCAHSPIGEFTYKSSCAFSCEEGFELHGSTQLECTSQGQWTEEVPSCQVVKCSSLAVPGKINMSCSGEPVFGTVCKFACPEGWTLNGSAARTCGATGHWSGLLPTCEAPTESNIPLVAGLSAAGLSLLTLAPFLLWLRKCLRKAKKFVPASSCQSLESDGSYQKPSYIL
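assay system = HUVEC, human umbilical vein endothelial cells | input = 3,000 HUVEC seeded per well | medium = EGM-2 growth medium on 0.1% gelatin-coated wells | dosing = one compound dose added by pin transfer | signal = immunofluorescence imaging | read-out basis = % PE-positive cells | control set = TNF-alpha, DMSO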
miR122 inh = miR-122 Renilla sensor signal increase in Huh7, primary screen, miR-122 inhibitor project, cell-based, single point, plate reader. Huh7 miR-122 Renilla luciferase sensor, 48 h; neutral wells = 0, positive control = 100. activation (reporter increase), % at 12.5 µM. 340,000 compounds, 0.3% hits. AID 602342, 2012;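 active means mean replicate activation score at least 90 and every replicate individually at or above 90; inconclusive means only one of the two criteria met; inactive means neither criterion met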;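 further: higher luciferase means less miR-122 activity so hits act as miR-122 inhibitors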
A number is an active result; 0 = inactive; ? = inconclusive; - = no result shown; ! = not active in a repeat; [ ] = remark or other dose. In the library only some 3.1% were active in any assay of this set; here they are far more common.

SMILES	Ecoli rRNA inh	Cneo AK release	DENV2 CPE rescue	E-sel inducer	miR122 inh
C[C@H](CO)N1C[C@H](C)[C@@H](CN(C)Cc2ccccc2)Oc2c(NS(=O)(=O)c3cn(C)cn3)cccc2C1=O	0	0	30!	0	0
CCOc1ccccc1N1CCN(C(=O)c2ccc3[nH]c4c(c3c2)CCCC4)CC1	-27	0	0	0	0
C[C@@H]1CN([C@H](C)CO)C(=O)c2cc(N(C)C)ccc2O[C@@H]1CN(C)C(=O)Nc1ccc(C(F)(F)F)cc1	0	107	0	0	0
O=C(O)CSc1nnc(-c2ccccc2Br)n1-c1cccc(C(F)(F)F)c1	-23.8	-	0	?	-
O=[N+]([O-])c1ccc(N2CCN(Cc3ccc([N+](=O)[O-])o3)CC2)cc1	-23.0	0	0	-	0
Cc1cccc(-c2ccc([C@H]3[C@@H](CO)N4CCCCN(C(=O)c5ccncc5)C[C@H]34)cc2)c1	0	0	20.4	0	0
Cn1c(=O)n(C)c2cc([N+](=O)[O-])c(N3CCN(C(=O)C(C)(C)C)CC3)cc21	-23	-	0	0	0
Cc1nn(-c2ccccc2)c(Cl)c1CN(C(=O)CCl)c1ccc(Cl)cc1	-32.2	0	0	0	0
O=C(NCCN1CCC(n2c(=O)[nH]c3ccccc32)CC1)c1ccccc1	0	-	20.2	0	-
COc1ccc(N2CCN(C(=O)COC(=O)Cc3c(F)cccc3Cl)CC2)cc1	0	0	0	0	-
COc1ccc(S(=O)(=O)Nc2ccc3c(c2)C(=O)N([C@@H](C)CO)C[C@H](C)[C@H](CN(C)S(=O)(=O)c2ccccc2)OCCCC[C@H](C)O3)cc1	0	-	0	0	-
O=C([C@@H]1[C@@H](CO)[C@@H]2Cn3c(cccc3=O)[C@H]1N2CC1CCCC1)N1CCOCC1	0	-	0	0	-
CCC(=O)Nc1ccc2c(c1)C(=O)N(C)[C@H]1CC[C@H](CC(=O)NCC3CCCCC3)O[C@@H]1CO2	0	0	0	0	0
COc1ccc(S(=O)(=O)Nc2ccc3c(c2)C(=O)N([C@@H](C)CO)C[C@@H](C)[C@@H](CN(C)Cc2ccc(Cl)c(Cl)c2)O3)cc1	0	0	0	42.4	0
C[n+]1ccc(C(=O)N/N=C/c2ccco2)cc1	0	0	0	139	0
O=C(C[C@@H]1C=C[C@H](NC(=O)Nc2ccc3c(c2)OCO3)[C@H](CO)O1)NCc1ccc2c(c1)OCO2	0	0	0	0	-
COc1ccc(NC(=O)Nc2ccc3c(c2)C(=O)N([C@H](C)CO)C[C@H](C)[C@H](CN(C)C(=O)NC(C)C)OCCCC[C@@H](C)O3)cc1	0	0	0	-	0
CCc1nnc(NS(=O)(=O)c2ccc(NC(=O)c3ccccc3)cc2)s1	0	0	-	0	0
CO[C@H]1CN(C)C(=O)c2ccc(NC(=O)C3CCOCC3)cc2OC[C@@H](C)N(CC2CC2)C[C@H]1C	0	0	0	0	-
CC(C)NC(=O)Nc1ccc2c(c1)C(=O)N([C@@H](C)CO)C[C@@H](C)[C@@H](CN(C)C(=O)NC1CCCCC1)OCCCC[C@H](C)O2	0	92	0	0	0
O=C(C[C@H]1CC[C@@H]2[C@H](COC[C@H](O)CN2C(=O)c2ccccc2)O1)Nc1ccc(-c2ccccc2)cc1	0	0	55	0	0
CN(CCO)c1ccc(C=NNc2ccc([N+](=O)[O-])cc2S(=O)(=O)Nc2ccccc2C(=O)O)cc1	-14.1	0	0	0	0
O=C(C[C@@H]1CC[C@H]2[C@@H](COC[C@H](O)CN2Cc2cccc(Cl)c2)O1)NCC1CCCCC1	0	0	0	0	0
CN(C)C(=O)c1cccc(-c2ccc(C3[C@@H]4CN(S(=O)(=O)Cc5ccccc5)C[C@H]3N4)cc2)c1 (stereo partly drawn)	0	-	0	0	-
COCC(=O)N(C)C[C@@H]1Oc2ncc(C#Cc3cccnc3)cc2C(=O)N([C@H](C)CO)C[C@H]1C	0	0	0	0	112.7[16.7 µM]
SMILES	Ecoli rRNA inh	Cneo AK release	DENV2 CPE rescue	E-sel inducer	miR122 inh
C[C@@H]1CN([C@@H](C)CO)C(=O)c2cc(-c3ccccc3F)cnc2O[C@@H]1CN(C)C(=O)C1CCOCC1	0	0	60	0	0
O=C(C[C@@H]1CC[C@H]2[C@@H](COC[C@@H](O)CN2C(=O)Nc2ccccc2)O1)NCCc1ccncc1	0	0	0	0	0
C/C=C/c1ccc2c(c1)O[C@H](CN(C)C(=O)C1CC1)[C@@H](C)CN([C@H](C)CO)S2(=O)=O	0	-	-	0	0
Cc1noc(C)c1S(=O)(=O)Nc1ccc2c(c1)CC(=O)N([C@@H](C)CO)C[C@@H](C)[C@@H](CN(C)C(=O)Nc1cccc3ccccc13)O2	0	0	-	0	0
Cc1ccc(SCc2[nH]nc3c2C(c2ccco2)C(C#N)=C(N)O3)cc1 (stereo not drawn)	-	0	-	-	0
CCC(=O)N1CCC2(CC1)CN(C(=O)Nc1ccccc1F)[C@@H](CO)c1[nH]c3cc(OC)ccc3c12	0	-	0	0	-
CNC[C@H]1OCCCC[C@H](C)Oc2ccc(NS(=O)(=O)c3ccccc3)cc2C(=O)N([C@@H](C)CO)C[C@@H]1C	0	-	-	0	0
O=C(NCCN1CCC(n2c(=O)[nH]c3ccccc32)CC1)N1c2ccccc2Sc2ccccc21	-36.2	-	0	0	-
O=C(NC1CCN(C(=O)N2c3ccccc3Sc3ccccc32)CC1)c1ccccc1F	-20	0	0	-	0
CC(C)NC(=O)Nc1ccc2c(c1)CC(=O)N([C@H](C)CO)C[C@@H](C)[C@@H](CN(C)Cc1ccc(Cl)c(Cl)c1)O2	0	0	0	47	0
O=C(NC[C@H]1CC[C@H]2[C@H](CN2C(=O)Cc2ccncc2)O1)C1CCOCC1	-	-	0	-	-
N#C[C@@H]1[C@H](c2ccccc2C2=CCCC2)[C@@H](CO)N1C(=O)c1cccc(F)c1	0	-	0	0	-
CCC1(c2ccccc2)NC(=O)N(CC(=O)NCc2ccccc2OC)C1=O (stereo not drawn)	0	0	0	-	0
Cn1nc(C(=O)N2CCN(c3ccccc3F)CC2)c2c1-c1ccccc1S(=O)(=O)C2	0	-	0	0	0
CNC[C@@H]1Oc2ccc(NS(=O)(=O)c3ccc(Cl)cc3)cc2CC(=O)N([C@H](C)CO)C[C@@H]1C	0	0	0	0	0
O=C(C[C@@H]1CC[C@@H](NC(=O)Nc2ccc(C(F)(F)F)cc2)[C@@H](CO)O1)NCc1cccc(F)c1	0	0	0	0	-
c1ccc(OCCOCCOc2ccccc2)cc1	0	0	-	0	0
Nc1c(-c2ccccc2)c(CSc2nc3ccccc3[nH]2)nn1-c1ccc(Cl)cc1	-19	-	0	0	-
O=C(OCc1ccccc1Cl)c1cc([N+](=O)[O-])ccc1N1CCOCC1	0	0	?	0	0
